The text below walks through data of ChEMBL document CHEMBL3112473, “Synthesis of a novel series of thiazole-based histone acetyltransferase inhibitors” (Bioorg Med Chem, 2014).

Calls of active or inactive are those of the source. The calls are words filed in the database; no cut-off is given here.

What is called inhibition is the share of the control response that was lost under treatment.

The subject of data set [1] is Saccharomyces cerevisiae. The experiment in a line: Growth inhibition of Saccharomyces cerevisiae S288c harboring sas2delta mutant at 0.75 mM after 48 hrs. Type of data set: functional, organism-based. In outline:
(§1)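 Spot assay on S. cerevisiae. Wild type (S288c or BY4742) and isogenic HAT deletion strains were used: gcn5Δ, elp3Δ and sas2Δ in S288c; gcn5Δ and rtt109Δ in BY4742. Growth was scored against wild type after 48 h at 28 °C.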

Data set [2] concerns Saccharomyces cerevisiae. Put plainly: Growth inhibition of Saccharomyces cerevisiae S288c harboring gcn5delta mutant at 0.75 mM after 48 hrs. Type of data set: functional, organism-based. In outline: as §1
Data set [3] concerns Saccharomyces cerevisiae. Put plainly: Growth inhibition of Saccharomyces cerevisiae BY4742 harboring rtt109delta mutant at 0.75 mM after 48 hrs. Type of data set: functional, organism-based. The gist of the method:
as §1

The subject of data set [4] is Saccharomyces cerevisiae. Put plainly: Growth inhibition of Saccharomyces cerevisiae S288c harboring elp3delta mutant at 0.75 mM after 48 hrs. Type of data set: functional, organism-based. The gist of the method:
as §1

The subject of data set [5] is Saccharomyces cerevisiae. Put plainly: Growth inhibition of Saccharomyces cerevisiae BY4742 harboring gcn5delta mutant at 0.75 mM after 48 hrs. Type of data set: functional, organism-based. In outline:
as §1

Data set [6] concerns Saccharomyces cerevisiae. The experiment in a line: Growth inhibition of Saccharomyces cerevisiae BY4742 harboring gcn5delta mutant at 0.2 mM after 48 hrs. It counts as functional, organism-based. In outline:
as §1

The test system of data set [7] is Saccharomyces cerevisiae. The experiment in a line: Reduction of wild type Saccharomyces cerevisiae growth at 0.2 mM after 48 hrs. It counts as functional, organism-based. The gist of the method:
as §1

The subject of data set [8] is Saccharomyces cerevisiae. The experiment in a line: Growth inhibition of Saccharomyces cerevisiae S288c harboring gcn5delta mutant at 0.2 mM after 48 hrs. Type of data set: functional, organism-based. The gist of the method: as §1
The test system of data set [9] is Saccharomyces cerevisiae. Put plainly: Reduction of growth of Saccharomyces cerevisiae harboring gcn5delta mutant at 0.2 mM after 48 hrs. Type of data set: functional, organism-based. The gist of the method:
as §1

Data set [10] deals with Saccharomyces cerevisiae. Put plainly: Reduction of growth of Saccharomyces cerevisiae harboring gcn5delta mutant at 0.5 mM after 48 hrs. Type of data set: functional, organism-based. The gist of the method: as §1
Data set [11] has as its system Saccharomyces cerevisiae. Put plainly: Growth inhibition of Saccharomyces cerevisiae S288c harboring gcn5delta mutant at 0.5 mM after 48 hrs. It counts as functional, organism-based. In outline: as §1
For data set [12], the system named is Saccharomyces cerevisiae. The experiment in a line: Growth inhibition of Saccharomyces cerevisiae BY4742 harboring gcn5delta mutant at 0.5 mM after 48 hrs. Type of data set: functional, organism-based. The gist of the method: as §1
Data set [13] relates to Saccharomyces cerevisiae. The experiment in a line: Reduction of wild type Saccharomyces cerevisiae growth at 0.5 mM after 48 hrs. It counts as functional, organism-based. In outline: as §1
Data set [14] has as its system Saccharomyces cerevisiae. Put plainly: Growth inhibition of Saccharomyces cerevisiae S288c harboring sas2delta mutant at 0.5 mM after 48 hrs. It counts as functional, organism-based. The gist of the method: as §1
The subject of data set [15] is Saccharomyces cerevisiae. The experiment in a line: Growth inhibition of Saccharomyces cerevisiae S288c harboring elp3delta mutant at 0.5 mM after 48 hrs. It counts as functional, organism-based. In outline:
as §1

Data set [16] deals with Saccharomyces cerevisiae. The experiment in a line: Growth inhibition of Saccharomyces cerevisiae BY4742 harboring rtt109delta mutant at 0.5 mM after 48 hrs. Type of data set: functional, organism-based. In outline: as §1
Data set [17] has as its system Saccharomyces cerevisiae. Put plainly: Reduction of growth of Saccharomyces cerevisiae harboring gcn5delta mutant at 1 mM after 48 hrs. It counts as functional, organism-based. In outline: as §1
Data set [18] has as its system Saccharomyces cerevisiae. The experiment in a line: Reduction of wild type Saccharomyces cerevisiae growth at 1 mM after 48 hrs. It counts as functional, organism-based. The gist of the method:
as §1

Data set [19] deals with Histone acetyltransferase KAT2B (Homo sapiens) (UniProt Q92831). Put plainly: Inhibition of human recombinant histone acetyltransferase PCAF assessed as acetylation of histone H3 at 0.15 to 0.6 mM. The gist of the method:
(§2)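 Fluorescent in vitro HAT kit assay. Human recombinant HAT catalytic domains (Gcn5, p300, PCAF) were incubated with acetyl-CoA and histone H3 substrate, with inhibitor at 0.15, 0.3 and 0.6 mM. Anacardic acid at 15 µM served as reference. Residual activity measured relative to untreated control. Each reaction run three times, standard errors given.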

The test system of data set [20] is HeLa. Put plainly: Inhibition of histone acetyltransferase in human HeLa cells assessed as AcH3 and H3AcK18 level after 72 hrs by Western blotting. It counts as cell-based. In outline:
(§3)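 HeLa, U87 and BE-SK-N-BE(2) cells incubated with compound at 50 or 100 µM for 48 or 72 h. Total lysates in 2× Laemmli buffer, boiled 10 min, run on 15% SDS-PAGE and blotted. Probed for acetyl-H3 and H3K18ac, with GAPDH as constitutive control.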
On the technique in general: A western blot detects proteins with antibodies after separation by electrophoresis.

The subject of data set [21] is U-87MG ATCC. Put plainly: Inhibition of histone acetyltransferase in human U87 cells assessed as AcH3 and H3AcK18 level after 48 to 72 hrs by Western blotting. Type of data set: cell-based. In outline: as §3
Data set [22] is filed under the species Homo sapiens. The experiment in a line: Inhibition of histone acetyltransferase in human BE-SK-N-BE(2) cells assessed as AcH3 and H3AcK18 level after 72 hrs by Western blotting. It counts as cell-based. The gist of the method:
as §3

Data set [23] deals with Saccharomyces cerevisiae. Put plainly: Growth inhibition of Saccharomyces cerevisiae BY4742 harboring gcn5delta mutant after 48 hrs. It counts as functional, organism-based. In outline: as §1
Data set [24] relates to HeLa. Put plainly: Cytotoxicity against human HeLa cells assessed as cell viability at 50 to 100 uM after 48 to 72 hrs by trypan blue exclusion assay. Type of data set: cell-based. The gist of the method:
(§4)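 Trypan blue exclusion on HeLa, U87 glioblastoma and BE-SK-N-BE(2) neuroblastoma cells. Compound added at final 50 and 100 µM and incubated 48 or 72 h at 37 °C, then cells collected and counted. About 1.5 × 10⁵ cells counted per point. Viability given as mean percentage of viable/dead cells relative to untreated controls.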

For data set [25], the system named is Saccharomyces cerevisiae. Put plainly: Growth inhibition of Saccharomyces cerevisiae S288c harboring gcn5delta mutant after 48 hrs. It counts as functional, organism-based. In outline: as §1
Data set [26] is described as follows: Cytotoxicity against human U87 cells assessed as cell viability at 50 to 100 uM after 48 to 72 hrs by trypan blue exclusion assay. Particulars: u-87mg atcc. Type of data set: cell-based. In outline:
as §4

Data set [27] concerns the target Histone acetyltransferase GCN5 (Saccharomyces cerevisiae) (UniProt Q03330). Put plainly: Inhibition of Saccharomyces cerevisiae S288c histone acetyltransferase assessed as acetylation of histone H3 at 0.6 to 0.8 mM by Western blotting.
The target of data set [28] is T1, Histone acetyltransferase SAS2 (Saccharomyces cerevisiae (strain ATCC 204508 / S288c) (Baker's yeast)) (UniProt P40963).
T1 sequence (whole entry): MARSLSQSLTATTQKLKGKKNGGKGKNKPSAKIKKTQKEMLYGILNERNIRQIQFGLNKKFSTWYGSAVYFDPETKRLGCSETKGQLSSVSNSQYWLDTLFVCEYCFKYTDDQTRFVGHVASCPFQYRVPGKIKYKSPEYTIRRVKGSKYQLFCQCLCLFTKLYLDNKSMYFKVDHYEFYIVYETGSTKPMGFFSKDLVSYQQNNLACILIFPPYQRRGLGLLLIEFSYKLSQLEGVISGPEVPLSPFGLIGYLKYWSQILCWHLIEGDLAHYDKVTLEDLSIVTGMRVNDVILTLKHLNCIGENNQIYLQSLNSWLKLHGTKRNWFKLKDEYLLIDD
The experiment in a line: Inhibition of Saccharomyces cerevisiae S288c histone acetyltransferase assessed as acetylation of histone H4 at 0.6 to 0.8 mM by Western blotting. In outline: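 S288c wild-type yeast grown at 28 °C in YPD with 1% DMSO, plus compound at 0.6 or 0.8 mM. Total protein extracts boiled in Laemmli buffer, run on 15% SDS-PAGE and blotted. Probed for pan-acetylated H3 and H4, with unmodified H3 and ADA2 as loading standards. Acetylation normalized to ADA2. Triplicate experiments, SD reported.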

In data set [29] the test system is U-87MG ATCC. Put plainly: Inhibition of histone acetyltransferase in human U87 cells assessed as AcH3 and H3AcK18 level after 72 hrs by Western blotting. It counts as cell-based. In outline: as §3
The species named for data set [30] is Homo sapiens. Put plainly: Inhibition of histone acetyltransferase in human BE-SK-N-BE(2) cells assessed as AcH3 and H3AcK18 level after 48 to 72 hrs by Western blotting. Type of data set: cell-based. In outline: as §3
Data set [31] in a line: Cytotoxicity against human BE-SK-N-BE(2) cells assessed as cell viability at 100 uM after 48 to 72 hrs by trypan blue exclusion assay. Particulars: read-out: Activity. It counts as cell-based. In outline:
as §4

Data set [32] has as its target Histone acetyltransferase p300 (Homo sapiens) (UniProt Q09472). The experiment in a line: Inhibition of human recombinant histone acetyltransferase p300 assessed as acetylation of histone H3 at 0.6 mM. In outline:
as §2

Data set [33] relates to HeLa. Put plainly: Inhibition of histone acetyltransferase in human HeLa cells assessed as AcH3 and H3AcK18 level after 48 to 72 hrs by Western blotting. It counts as cell-based. The gist of the method: as §3

Chain of Histone acetyltransferase p300 (Homo sapiens) (Q09472 whole entry): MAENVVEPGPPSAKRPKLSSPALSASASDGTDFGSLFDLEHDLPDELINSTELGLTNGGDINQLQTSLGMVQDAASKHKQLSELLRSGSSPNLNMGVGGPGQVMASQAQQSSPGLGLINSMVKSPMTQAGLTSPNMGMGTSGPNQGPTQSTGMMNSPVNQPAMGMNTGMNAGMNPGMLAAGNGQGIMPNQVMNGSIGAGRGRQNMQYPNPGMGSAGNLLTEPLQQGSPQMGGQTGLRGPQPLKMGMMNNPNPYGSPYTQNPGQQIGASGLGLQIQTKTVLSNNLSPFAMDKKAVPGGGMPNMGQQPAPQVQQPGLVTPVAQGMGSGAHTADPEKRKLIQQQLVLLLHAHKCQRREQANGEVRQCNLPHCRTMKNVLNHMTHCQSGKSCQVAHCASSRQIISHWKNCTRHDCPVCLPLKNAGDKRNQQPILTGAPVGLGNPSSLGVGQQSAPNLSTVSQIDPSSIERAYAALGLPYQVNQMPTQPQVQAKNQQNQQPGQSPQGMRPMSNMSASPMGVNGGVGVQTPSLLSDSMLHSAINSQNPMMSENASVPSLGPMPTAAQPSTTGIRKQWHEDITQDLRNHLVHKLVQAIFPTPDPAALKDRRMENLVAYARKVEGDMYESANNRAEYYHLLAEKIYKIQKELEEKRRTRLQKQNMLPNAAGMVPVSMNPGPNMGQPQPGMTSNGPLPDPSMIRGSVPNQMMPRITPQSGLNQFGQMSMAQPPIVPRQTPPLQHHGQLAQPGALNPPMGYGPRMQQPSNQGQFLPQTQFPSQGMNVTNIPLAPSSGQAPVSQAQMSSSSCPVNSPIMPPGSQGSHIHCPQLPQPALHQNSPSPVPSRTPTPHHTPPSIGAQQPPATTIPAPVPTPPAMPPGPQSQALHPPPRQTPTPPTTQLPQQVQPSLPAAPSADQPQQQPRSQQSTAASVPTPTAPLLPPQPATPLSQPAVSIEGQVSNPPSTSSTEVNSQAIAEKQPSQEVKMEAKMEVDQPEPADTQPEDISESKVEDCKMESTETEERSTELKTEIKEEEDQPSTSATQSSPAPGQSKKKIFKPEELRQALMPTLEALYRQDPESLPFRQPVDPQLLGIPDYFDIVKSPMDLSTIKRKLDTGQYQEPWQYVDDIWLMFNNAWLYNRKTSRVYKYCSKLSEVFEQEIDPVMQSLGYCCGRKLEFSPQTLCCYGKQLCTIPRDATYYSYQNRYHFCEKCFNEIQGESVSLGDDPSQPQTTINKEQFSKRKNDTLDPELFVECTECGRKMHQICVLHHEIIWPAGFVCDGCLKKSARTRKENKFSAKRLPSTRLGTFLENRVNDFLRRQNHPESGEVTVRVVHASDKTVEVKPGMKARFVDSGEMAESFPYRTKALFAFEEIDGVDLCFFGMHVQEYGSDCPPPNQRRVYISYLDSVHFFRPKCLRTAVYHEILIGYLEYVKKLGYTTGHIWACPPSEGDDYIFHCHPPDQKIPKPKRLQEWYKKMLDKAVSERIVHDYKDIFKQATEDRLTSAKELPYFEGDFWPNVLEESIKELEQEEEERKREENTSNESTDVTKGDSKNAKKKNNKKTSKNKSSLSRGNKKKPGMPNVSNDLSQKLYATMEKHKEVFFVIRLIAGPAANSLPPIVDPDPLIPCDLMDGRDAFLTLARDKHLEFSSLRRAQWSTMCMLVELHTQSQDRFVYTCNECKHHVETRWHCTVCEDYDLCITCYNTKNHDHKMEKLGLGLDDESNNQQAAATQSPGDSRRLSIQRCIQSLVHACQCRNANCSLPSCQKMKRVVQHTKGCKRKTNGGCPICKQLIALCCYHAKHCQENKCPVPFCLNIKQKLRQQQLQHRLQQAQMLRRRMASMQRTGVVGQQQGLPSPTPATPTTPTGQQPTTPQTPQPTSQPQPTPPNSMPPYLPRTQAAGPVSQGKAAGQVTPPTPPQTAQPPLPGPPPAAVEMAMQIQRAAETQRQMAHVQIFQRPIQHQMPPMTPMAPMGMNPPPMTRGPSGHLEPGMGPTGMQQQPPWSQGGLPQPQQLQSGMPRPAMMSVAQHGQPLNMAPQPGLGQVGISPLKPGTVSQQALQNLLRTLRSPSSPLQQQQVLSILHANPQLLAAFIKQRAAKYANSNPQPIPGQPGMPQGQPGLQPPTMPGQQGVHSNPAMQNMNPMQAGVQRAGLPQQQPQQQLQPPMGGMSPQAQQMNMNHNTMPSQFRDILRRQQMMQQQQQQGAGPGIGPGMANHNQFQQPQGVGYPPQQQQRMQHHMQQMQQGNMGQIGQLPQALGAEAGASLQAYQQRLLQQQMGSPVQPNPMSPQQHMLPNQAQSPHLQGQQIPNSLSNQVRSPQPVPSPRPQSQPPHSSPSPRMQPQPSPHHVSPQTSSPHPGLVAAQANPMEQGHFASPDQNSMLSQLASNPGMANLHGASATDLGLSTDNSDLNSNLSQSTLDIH
Chain of Histone acetyltransferase KAT2B (Homo sapiens) (Q92831 whole entry, looked up, the tested form may be a part): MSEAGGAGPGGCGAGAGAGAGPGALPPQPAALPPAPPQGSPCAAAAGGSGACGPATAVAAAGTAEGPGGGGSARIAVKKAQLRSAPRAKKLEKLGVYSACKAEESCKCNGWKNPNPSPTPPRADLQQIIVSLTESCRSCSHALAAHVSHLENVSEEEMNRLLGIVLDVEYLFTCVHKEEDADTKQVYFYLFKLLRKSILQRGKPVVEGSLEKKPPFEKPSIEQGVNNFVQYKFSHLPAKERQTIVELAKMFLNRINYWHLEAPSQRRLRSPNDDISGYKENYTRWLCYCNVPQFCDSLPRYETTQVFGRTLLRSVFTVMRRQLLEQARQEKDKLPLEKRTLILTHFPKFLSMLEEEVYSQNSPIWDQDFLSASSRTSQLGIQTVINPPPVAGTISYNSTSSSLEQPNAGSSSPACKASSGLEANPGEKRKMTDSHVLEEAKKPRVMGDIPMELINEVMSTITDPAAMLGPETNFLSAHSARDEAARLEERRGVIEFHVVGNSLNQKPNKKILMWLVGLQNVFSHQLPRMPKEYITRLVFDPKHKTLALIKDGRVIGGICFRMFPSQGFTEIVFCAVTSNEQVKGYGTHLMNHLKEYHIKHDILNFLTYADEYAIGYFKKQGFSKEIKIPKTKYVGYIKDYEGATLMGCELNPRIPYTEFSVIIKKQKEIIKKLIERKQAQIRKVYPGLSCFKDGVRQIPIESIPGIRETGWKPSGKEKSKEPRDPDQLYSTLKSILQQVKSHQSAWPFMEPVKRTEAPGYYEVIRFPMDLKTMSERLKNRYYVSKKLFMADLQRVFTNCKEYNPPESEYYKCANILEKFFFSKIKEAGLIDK
Chain of Histone acetyltransferase GCN5 (Saccharomyces cerevisiae) (Q03330 whole entry, looked up): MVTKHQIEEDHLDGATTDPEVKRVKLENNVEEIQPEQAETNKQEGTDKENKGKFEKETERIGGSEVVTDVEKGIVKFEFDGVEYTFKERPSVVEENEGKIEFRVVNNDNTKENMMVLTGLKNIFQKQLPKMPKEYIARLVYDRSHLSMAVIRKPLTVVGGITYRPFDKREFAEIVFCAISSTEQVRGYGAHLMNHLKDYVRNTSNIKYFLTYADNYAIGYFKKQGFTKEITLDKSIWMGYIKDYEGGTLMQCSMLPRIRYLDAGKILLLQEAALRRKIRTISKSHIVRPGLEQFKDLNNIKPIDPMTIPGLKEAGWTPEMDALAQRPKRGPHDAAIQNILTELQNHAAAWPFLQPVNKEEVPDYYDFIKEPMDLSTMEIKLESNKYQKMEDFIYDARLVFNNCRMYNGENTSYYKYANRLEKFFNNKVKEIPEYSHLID

`COc1cc(/C=C/C(=O)CC(=O)/C=C/c2ccc(O)c(OC)c2)ccc1O`: the “growth inhibition (GI)” value in the data set on Saccharomyces cerevisiae [1], in the data set with Saccharomyces cerevisiae [3] and in the data set on Saccharomyces cerevisiae [4] was “inactive” throughout. Also, the “growth inhibition (GI)” value in the data set on Saccharomyces cerevisiae [2] and in the data set with Saccharomyces cerevisiae [5] was “Active” in each case.
Turning to `CC/C(C)=N/Nc1nc(-c2ccc(Cl)cc2)cs1`, the “growth inhibition (GI)” value in the data set with Saccharomyces cerevisiae [6] and with Saccharomyces cerevisiae [8] was “Active” throughout. Also, the outcome with Saccharomyces cerevisiae [7] and with Saccharomyces cerevisiae [9] was Active.
With `Clc1ccc(-c2csc(NN=C3CCCC3)n2)cc1`, the result in the data set with Saccharomyces cerevisiae [10] and in the data set on Saccharomyces cerevisiae [13] was Active. In addition, the “growth inhibition (GI)” value with Saccharomyces cerevisiae [11] and with Saccharomyces cerevisiae [12] was “Active” each time. Further, the “growth inhibition (GI)” value in the data set with Saccharomyces cerevisiae [14], with Saccharomyces cerevisiae [15] and in the data set with Saccharomyces cerevisiae [16] was “inactive” in each case.
With `CCC(CC)=NNc1nc(-c2ccc(Cl)cc2)cs1`, the “growth inhibition (GI)” value in the data set on Saccharomyces cerevisiae [6] and in the data set on Saccharomyces cerevisiae [8] was “Active” in each case. The result in the data set with Saccharomyces cerevisiae [7] and in the data set on Saccharomyces cerevisiae [9] was Active.
For the molecule `C/C(=N/Nc1nc(-c2ccc(Cl)cc2)cs1)c1ccccn1`, the result with Saccharomyces cerevisiae [17] and in the data set on Saccharomyces cerevisiae [18] was Active.
As to `CC(C)=NNc1nc(-c2ccc(Cl)cc2)cs1`, the inhibition result in [19] and in [28] was “inactive” in each case. Moreover, the inhibition result (in the data set with HeLa [20]; in the data set listed under Homo sapiens [22]; with U-87MG ATCC [29]; in [32]) was “Active” each time. In addition, the inhibition result is “Dose-dependent effect” with U-87MG ATCC [21], 50% in [27], “Dose-dependent effect” in the data set filed under Homo sapiens [30] and “Dose-dependent effect” with HeLa [33]. The “growth inhibition (GI)” value in the data set with Saccharomyces cerevisiae [6] and in the data set with Saccharomyces cerevisiae [8] was “Active” each time. In addition, the “growth inhibition (GI)” value with Saccharomyces cerevisiae [23] and with Saccharomyces cerevisiae [25] was “Dose-dependent effect” each time. In addition, the Activity entry (with HeLa [24]; in data set [26]) was “Non-toxic” throughout. Moreover, the outcome in the data set with Saccharomyces cerevisiae [7] and with Saccharomyces cerevisiae [9] was Active. For the same molecule, the viability at 100 µM in [31] was determined as 30%.
